Laboratory results: ChEMBL document CHEMBL3603756, “Synthesis and apoptotic activity of new pyrazole derivatives in cancer cell lines” (2015)
Calls of active or inactive are those of the source. The rule behind the calls is not given here.

Legend:
THP-1 [1] = assay: Cytotoxicity against human THP1 cells assessed as cell viability at 12.5 ug/ml incubated for 24 hrs by MTS assay; type: functional; settings: THP-1, 24 h, read-out: Activity
Summary of the method: (§1)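 Cells were held at 37 °C, 5% CO2 in humid air. HEp-2 (5 x 10³/well) and HCT-8 (7 x 10³/well) grew in DMEM + 10% heat-inactivated FBS and got compound (binary dilutions) 24 h after seeding. THP-1 (5 x 10³ cells, RPMI-1640 + 10% FBS) were added directly to the dilutions. Exposure lasted 24 h. MTS (CellTiter 96 AQueous One) read-out was absorbance at 490 nm.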

THP-1 [2] = assay: Cytotoxicity against human THP1 cells assessed as cell viability at 25 ug/ml incubated for 24 hrs by MTS assay; type: functional; settings: THP-1, 24 h, read-out: Activity; summary of the method: as §1
THP-1 [3] = assay: Cytotoxicity against human THP1 cells assessed as cell viability at 50 ug/ml incubated for 24 hrs by MTS assay; type: functional; settings: THP-1, 24 h, read-out: Activity; summary of the method: as §1
[4] = Cytotoxicity against human HCT8 cells assessed as cell viability at 12.5 ug/ml incubated for 24 hrs by MTS assay; type: functional; settings: HCT-8, 24 h, read-out: Activity; summary of the method: as §1
[5] = Cytotoxicity against human HCT8 cells assessed as cell viability at 25 ug/ml incubated for 24 hrs by MTS assay; type: functional; settings: HCT-8, 24 h, read-out: Activity; summary of the method: as §1
[6] = Cytotoxicity against human HCT8 cells assessed as cell viability at 50 ug/ml incubated for 24 hrs by MTS assay; type: functional; settings: HCT-8, 24 h, read-out: Activity; summary of the method: as §1
[7] = Cytotoxicity against human Hep2 cells assessed as cell viability at 12.5 ug/ml incubated for 24 hrs by MTS assay; type: functional; settings: HEp-2, 24 h, read-out: Activity; summary of the method: as §1
[8] = Cytotoxicity against human Hep2 cells assessed as cell viability at 25 ug/ml incubated for 24 hrs by MTS assay; type: functional; settings: HEp-2, 24 h, read-out: Activity; summary of the method: as §1
[9] = Cytotoxicity against human Hep2 cells assessed as cell viability at 50 ug/ml incubated for 24 hrs by MTS assay; type: functional; settings: HEp-2, 24 h, read-out: Activity; summary of the method: as §1
HCT-8 [10] = assay: Induction of apoptosis in human HCT8 cells assessed necrosis level at 50 ug/ml incubated for 24 hrs by annexin V-FITC and propidium iodide staining based flow cytometry (reference value: 1.12%); type: functional
HCT-8 [11] = assay: Induction of apoptosis in human HCT8 cells assessed early apoptosis level at 50 ug/ml incubated for 24 hrs by annexin V-FITC and propidium iodide staining based flow cytometry (reference value: 0.75%); type: functional
HCT-8 [12] = assay: Induction of apoptosis in human HCT8 cells assessed late apoptosis level at 50 ug/ml incubated for 24 hrs by annexin V-FITC and propidium iodide staining based flow cytometry (reference value: 4.8%); type: functional
HCT-8 [13] = assay: Induction of apoptosis in human HCT8 cells assessed viable cells level at 50 ug/ml incubated for 24 hrs by annexin V-FITC and propidium iodide staining based flow cytometry (reference value: 93.3%); type: functional
HEp-2 [14] = assay: Induction of cell cycle arrest in human Hep2 cells assessed accumulation at G2/M phase incubated for 24 hrs by propidium iodide staining based flow cytometry; type: functional
HEp-2 [15] = assay: Induction of cell cycle arrest in human Hep2 cells assessed accumulation at G0/G1 phase at 10 ug/ml incubated for 24 hrs by propidium iodide staining based flow cytometry (reference value: 74.51%); type: functional
HEp-2 [16] = assay: Induction of cell cycle arrest in human Hep2 cells assessed accumulation at G0/G1 phase at 50 ug/ml incubated for 24 hrs by propidium iodide staining based flow cytometry (reference value: 74.51%); type: functional
HEp-2 [17] = assay: Induction of cell cycle arrest in human Hep2 cells assessed accumulation at S phase at 10 ug/ml incubated for 24 hrs by propidium iodide staining based flow cytometry (reference value: 21.06%); type: functional
HEp-2 [18] = assay: Induction of cell cycle arrest in human Hep2 cells assessed accumulation at S phase at 50 ug/ml incubated for 24 hrs by propidium iodide staining based flow cytometry (reference value: 21.06%); type: functional
HEp-2 [19] = assay: Induction of cell cycle arrest in human Hep2 cells assessed accumulation at G2/M phase at 10 ug/ml incubated for 24 hrs by propidium iodide staining based flow cytometry (reference value: 7.82%); type: functional
HEp-2 [20] = assay: Induction of cell cycle arrest in human Hep2 cells assessed accumulation at G2/M phase at 50 ug/ml incubated for 24 hrs by propidium iodide staining based flow cytometry (reference value: 7.82%); type: functional
[21] = Reduction in PRKAA1 gene expression in human Hep2 cells at 10 ug/ml incubated for 24 hrs by real-time PCR method; type: functional, cell-based; settings: HEp-2
Summary of the method: (§2)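 HEp-2 cells were treated 24 h at 10 or 50 µg/mL. Total RNA was extracted with Trizol, and 2 µg was reverse-transcribed. 50 ng cDNA went into TaqMan real-time PCR with beta-actin as endogenous control. Relative expression was calculated by the ∆∆CT method. Each experiment was run three times.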

[22] = Reduction in PRKAA1 gene expression in human Hep2 cells at 50 ug/ml incubated for 24 hrs by real-time PCR method; type: functional, cell-based; settings: HEp-2; summary of the method: as §2
[23] = Reduction in PRKAA2 gene expression in human Hep2 cells at 10 ug/ml incubated for 24 hrs by real-time PCR method; type: functional, cell-based; settings: HEp-2; summary of the method: as §2
[24] = Reduction in PRKAA2 gene expression in human Hep2 cells at 50 ug/ml incubated for 24 hrs by real-time PCR method; type: functional, cell-based; settings: HEp-2; summary of the method: as §2

SMILES | viability at 12.5 µg/mL (THP-1 [1]) | viability at 25 µg/mL (THP-1 [2]) | viability at 50 µg/mL (THP-1 [3]) | viability at 12.5 µg/mL [4] | viability at 25 µg/mL [5] | viability at 50 µg/mL [6] | viability at 12.5 µg/mL [7] | viability at 25 µg/mL [8] | viability at 50 µg/mL [9] | Activity (HCT-8 [10]) | Activity (HCT-8 [11]) | Activity (HCT-8 [12]) | Activity (HCT-8 [13]) | Activity (HEp-2 [14]) | Activity (HEp-2 [15]) | Activity (HEp-2 [16]) | Activity (HEp-2 [17]) | Activity (HEp-2 [18]) | Activity (HEp-2 [19]) | Activity (HEp-2 [20]) | also measured
Cn1cc(C(=O)NC(=S)Nc2ccc(I)cc2)cn1 | 100% | 79.3% | 35.2% | 100% | 100% | 93.3% | 100% | 100% | 93% | 1.25% | 2.31% | 3.1% | 93.3% | Dose-dependent effect | 71.62% | 74.24% | 17.26% | 24.79% | 11.98% | 15.88% | Activity [21]: Active; Activity [22]: Active; Activity [23]: Active; Activity [24]: Active
Cn1cc(C(=O)/N=C2\SCC(C)(O)N2c2ccc(Br)cc2)cn1 (stereo not given) | 95% | 67.4% | 33.9% | 98% | 95% | 85.7% | 100% | 92% | 91% | 1.34% | 6.22% | 6.76% | 85.7% | Dose-dependent effect | 62.35% | 37.33% | 19.2% | 28.71% | 19.88% | 39.46% | Activity [21]: Active; Activity [22]: Active; Activity [23]: Active; Activity [24]: Active
Cc1cs/c(=N\C(=O)c2cnn(C)c2)n1-c1ccc(Br)cc1 | 97% | 87.6% | 41.6% | 100% | 97% | 89.4% | 100% | 95% | 85% | 2.66% | 4.47% | 3.44% | 89.4% | Dose-dependent effect | 74.24% | 63.34% | 21.45% | 24.2% | 7.76% | 19.45% | Activity [21]: Active; Activity [22]: Active; Activity [23]: Active; Activity [24]: Active
Cn1cc(C(=O)NC(=S)Nc2ccccc2I)cn1 | 100% | 84% | 31.3% | 100% | 100% | 91.8% | 100% | 100% | 90% | 2.49% | 2.01% | 3.75% | 91.8% | Dose-dependent effect | 76.4% | 67.6% | 21.88% | 18.14% | 6.86% | 15.92% | Activity [21]: Active; Activity [22]: Active; Activity [23]: Active; Activity [24]: Active
Cn1cc(C(=O)NC(=S)Nc2ccc(Br)cc2)cn1 | 100% | 72.9% | 37% | 100% | 100% | 91.7% | 100% | 100% | 90% | 1.73% | 2.78% | 3.83% | 91.7% | Dose-dependent effect | 75.28% | 67.63% | 16.97% | 22.6% | 9.91% | 18.75% | Activity [21]: Active; Activity [22]: Active; Activity [23]: Active; Activity [24]: Active
